The source of these data is ChEMBL document CHEMBL1144697, “9-cyano-1-azapaullone (cazpaullone), a glycogen synthase kinase-3 (GSK-3) inhibitor activating pancreatic beta cell protection and replication” (J Med Chem, 2008).

Activity calls are given as the source filed them. The rule behind the calls is not given here.

The target of assay [1] is Glycogen synthase kinase-3 (Homo sapiens, UniProt P49840+P49841). The experiment in a line: Inhibition of GSK3alpha/beta in pig brain. More on the design: species or system Sus scrofa. Conditions: target entry is the homologue from another species.
The target in assay [2] is Cyclin-dependent kinase 5/CDK5 activator 1 (Homo sapiens, UniProt Q00535). The experiment in a line: Inhibition of recombinant CDK5/p25 expressed in Escherichia coli.
Sequence of Cyclin-dependent kinase 5/CDK5 activator 1 (Q00535 whole entry): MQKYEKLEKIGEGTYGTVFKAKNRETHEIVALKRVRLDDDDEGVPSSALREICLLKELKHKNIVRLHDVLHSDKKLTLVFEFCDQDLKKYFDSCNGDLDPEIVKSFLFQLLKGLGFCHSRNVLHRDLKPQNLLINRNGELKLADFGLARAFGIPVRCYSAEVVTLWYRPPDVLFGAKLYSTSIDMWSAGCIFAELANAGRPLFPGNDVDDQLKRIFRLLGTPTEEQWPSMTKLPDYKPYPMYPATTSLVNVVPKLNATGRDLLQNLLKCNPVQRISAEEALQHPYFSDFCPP
Sequence of Cyclin-dependent kinase 5/CDK5 activator 1 (Q15078 whole entry, further chain): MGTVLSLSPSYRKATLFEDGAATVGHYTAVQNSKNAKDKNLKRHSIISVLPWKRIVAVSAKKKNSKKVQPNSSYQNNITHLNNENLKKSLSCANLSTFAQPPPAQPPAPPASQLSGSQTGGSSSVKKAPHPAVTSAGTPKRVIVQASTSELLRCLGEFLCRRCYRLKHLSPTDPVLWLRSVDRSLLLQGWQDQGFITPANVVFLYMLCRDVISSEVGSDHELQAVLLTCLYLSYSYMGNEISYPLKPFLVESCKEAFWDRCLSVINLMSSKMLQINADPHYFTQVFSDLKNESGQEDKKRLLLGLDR
Assay [3] can be described thus: Inhibition of starfish CDK1/cyclin B. More on the design: species or system Asteroidea. The gist of the method:
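Kinase inhibition assays at 15 µM final ATP, run in triplicate.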

Another assay deals with SH-SY5Y. Description: Inhibition of GSK3 in human SHSY5Y cells assessed as beta-casein phosphorylation level in presence of MG132. The class given is cell-based. Conditions: in the assay text read “beta-catenin” for “beta-casein”. The gist of the method:
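Nearly confluent SH-SY5Y cells in DMEM with 10% FCS were co-treated with compound across a concentration range plus 2 µM MG132, DMSO ≤1% final. Phospho-β-catenin (Ser33/Ser37/Thr41) measured by ELISA and expressed as % of cells given MG132 alone (100%).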

Assay [4] deals with INS-1E. Description: Protection against glucose and palmitate-induced toxicity in rat INS-1E cells after 24 hrs. The class given is functional, cell-based. The essentials: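 INS-1E cells treated with compound over a concentration range, with or without 0.3 mM BSA-coupled palmitate plus 25 mM glucose for 24 h. Viability/metabolic activity measured as an indirect readout of mitochondrial energy production. At least four wells per point; representative of ≥3 independent studies.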

In assay [5] the test system is INS-1E. Description: Inhibition of glucose and palmitate-induced apoptosis in rat INS-1E cells by DNA fragmentation assay. The class given is functional, cell-based. The essentials: (§1)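 INS-1E cells preincubated 1 h with compound (µM), then exposed to toxic high glucose/palmitate for 24 h. Apoptosis read as cytosolic DNA fragments or caspase activity, as fold change versus untreated control ± SD. At least four wells per point; Student's t test against glucose/palmitate alone.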

In assay [6] the test system is INS-1E. The experiment in a line: Inhibition of glucose and palmitate-induced apoptosis in rat INS-1E cells by caspase activity assay. The class given is functional, cell-based. The essentials: as §1
In assay [7] the test system is INS-1E. The experiment in a line: Stimulation of rat INS-1E cell replication assessed as BrdU incorporation. The class given is functional, cell-based. The gist of the method: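 INS-1E cells exposed to compound at various concentrations for 24 h. Replication measured as BrdU incorporation, given as fold increase versus untreated cells ± SD. At least four wells per point, two independent studies, Student's t test.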

Assay [8] is described as follows: Activation of Pax4 RNA expression in rat INS-1E cells at 10 uM after 4 hrs relative to control. The class given is functional, cell-based. The gist of the method:
(§2)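 Compound added to INS-1E cells for 4 h or 24 h. Pax4 and cyclophilin B transcripts quantified by qRT-PCR. Reported as fold change versus vehicle-treated control, with the control level set to 1. Mean of triplicates ± SD.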

Assay [9] is described as follows: Activation of Pax4 RNA expression in rat INS-1E cells at 10 uM after 24 hrs relative to control. The class given is functional, cell-based. The essentials:
as §2

Assay [10] can be described thus: Activation of cyclophilin B gene expression in rat INS-1E cells at 10 uM after 4 hrs relative to control. The class given is functional, cell-based. The gist of the method:
as §2

Assay [11] can be described thus: Activation of cyclophilin B gene expression in rat INS-1E cells at 10 uM after 24 hrs relative to control. The class given is functional, cell-based. The gist of the method: as §2
For another assay, the system named is Pancreatic beta cell. Description: Stimulation of rat primary beta cell replication at 5 uM. The class given is functional. The gist of the method: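 Isolated rat islets incubated with compound for 72 h, then disaggregated and spotted onto slides. Cells double-immunostained for C-peptide and Ki-67. Replication scored as % Ki-67+ among C-peptide+ cells, compared with untreated islets.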

Assay [12] is described as follows: Activation of Pax4 RNA expression in rat INS-1E cells at 1 uM after 4 hrs relative to control. The class given is functional, cell-based. The essentials:
as §2

Assay [13] in a line: Activation of Pax4 RNA expression in rat INS-1E cells at 1 uM after 24 hrs relative to control. The class given is functional, cell-based. The essentials: as §2
Assay [14] in a line: Activation of cyclophilin B gene expression in rat INS-1E cells at 1 uM after 4 hrs relative to control. The class given is functional, cell-based. The gist of the method:
as §2

Assay [15] is described as follows: Activation of cyclophilin B gene expression in rat INS-1E cells at 1 uM after 24 hrs relative to control. The class given is functional, cell-based. The essentials: as §2

A word on the IC50: it is the concentration that gives 50% inhibition. For `Cn1c2c(c3ccccc31)CC(=O)Nc1cccnc1-2`, the figures for the IC50 in assay [1], in [2] and in [3] were 1 µM, 3 µM and above 10000 nM, respectively.

With `O=C1Cc2c([nH]c3ccc(Br)cc23)-c2ncccc2N1` [AZAKENPAULLONE], the IC50 in assay [3] amounted to 2000 nM.

As to `N#Cc1ccc2c(c1)-c1[nH]c3ccc(C#N)cc3c1CC(=O)N2`, the IC50 in assay [1] amounted to 0.028 µM; in assay [2] it was 0.73 µM; in [3], 120 nM.

Consider `O=C1Cc2c([nH]c3cc(Cl)cc(Cl)c23)-c2ncccc2N1`, for which the IC50 in assay [1] was 0.8 µM; in [2], 100 µM; in assay [3], above 30000 nM.

For `O=C1Cc2c([nH]c3ccccc23)-c2ncccc2N1`, the values for the IC50 in assay [1], in assay [2] and in assay [3] were 0.8 µM, 9 µM and 7000 nM, respectively.

As for `O=C1Cc2c(oc3ccc(Cl)cc23)-c2ccccc2N1`, the IC50 in [1] is above 10 µM; in assay [2], above 10 µM; in [3], above 10000 nM.

With `O=C1Cc2c([nH]c3ccc(C(F)(F)F)cc23)-c2ncccc2N1`, the figures for the IC50 in [1], in [2] and in assay [3] were 0.008 µM, 10 µM and 1650 nM, respectively. Further, the Activity entry in the assay with SH-SY5Y and in the assay with INS-1E [7] was “Dose-dependent effect” in each case. Further, the outcome in the assay on INS-1E [4], with INS-1E [5] and in the assay on INS-1E [6] was Active. The Fold change was determined as 0.72 in assay [8], 0.61 in [9], 1.2 in assay [10] and 1.3 in [11].

For `O=C1Cc2c([nH]c3ccc(I)cc23)-c2ncccc2N1`, the results for the IC50 in assay [1], in assay [2] and in assay [3] were 0.025 µM, 6 µM and 1000 nM, respectively. For the same compound, in the assay on INS-1E [4], the result was Active.

As for `Cc1cnc(-c2cnc(NCCNc3ccc(C#N)cn3)nc2-c2ccc(Cl)cc2Cl)[nH]1` [LADUVIGLUSIB], the Activity in the assay with Pancreatic beta cell is recorded as 2.5. Besides, the Fold change in [8] stood at 0.78; in assay [9] it was 0.76; in [10] it was 1.31; in assay [11] it was 1.12.

As for `CCn1c2c(c3ccccc31)CC(=O)Nc1cccnc1-2`, the IC50 in assay [1] is 13 µM; in assay [2], above 10 µM; in assay [3], above 10000 nM.

For the compound `O=C1Cc2c([nH]c3ccc(C(=O)O)cc23)-c2ncccc2N1`, the figures for the IC50 in assay [1], in [2] and in assay [3] were 100 µM, 30 µM and 2200 nM, respectively.

Regarding `O=C1Cc2c([nH]c3ccc(C(F)(F)F)cc23)-c2cnccc2N1`, the results for the IC50 in [1], in assay [2] and in assay [3] were 0.013 µM, 0.12 µM and 190 nM, respectively.

As to `O=C1Cc2c([nH]c3ccc(Br)cc23)-c2ccccc2N1` [KENPAULLONE], the Activity entry in the assay with SH-SY5Y was “Dose-dependent effect”.

Turning to `O=C1Cc2c([nH]c3ccc(Br)cc23)-c2cnccc2N1`, the IC50 in assay [1] stood at 0.052 µM; in assay [2], 0.18 µM; in assay [3], 110 nM.

As for `CCn1c2c(c3ccccc31)CC(=O)Nc1ccncc1-2`, the IC50 in assay [1] is 0.8 µM; in assay [2], above 10 µM; in assay [3], 3800 nM.

As to `O=C1Cc2c([nH]c3ccc(F)cc23)-c2ncccc2N1`, the IC50 came out at 0.08 µM in [1], 3 µM in [2] and 4500 nM in assay [3]. For the same compound, the outcome in the assay with INS-1E [4], in the assay on INS-1E [5] and in the assay with INS-1E [6] was Active. In the assay with INS-1E [7], the Activity result was “Dose-dependent effect”. In addition, the Fold change was 0.97 in assay [8], 0.45 in assay [9], 1.14 in [10] and 0.97 in assay [11].

As for `Cn1c2c(c3ccccc31)CC(=O)Nc1ccncc1-2`, the results for the IC50 in assay [1], in assay [2] and in assay [3] were 0.4 µM, above 10 µM and 8000 nM, respectively.

With `Cc1ccc2[nH]c3c(c2c1)CC(=O)Nc1cccnc1-3`, the values for the IC50 in [1], in assay [2] and in [3] were 0.13 µM, above 10 µM and 8000 nM, respectively.

Regarding `O=C1Cc2c(n3c4c(cccc24)CC3)-c2ncccc2N1`, the IC50 in assay [1] is 0.41 µM; in assay [2] it was above 10 µM; in [3], above 10000 nM.

Regarding `O=C1Cc2c(oc3ccccc23)-c2ccccc2N1`, the IC50 is above 10 µM in [1], above 10 µM in [2] and above 10000 nM in assay [3].

Regarding `N#Cc1ccc2[nH]c3c(c2c1)CC(=O)Nc1ccncc1-3`, the IC50 turned out to be 0.021 µM in assay [1], 0.032 µM in assay [2] and 31 nM in [3].

For `O=C1Cc2c([nH]c3c(F)cc(F)cc23)-c2ncccc2N1`, the IC50 is 1.8 µM in assay [1], above 10 µM in [2] and above 10000 nM in [3].

As to `O=C1Nc2cc(Br)ccc2/C1=C1/Nc2ccccc2/C1=N\O`, the Fold change in assay [12] is 1.02; in assay [13] it was 0.81; in assay [14], 1.04; in assay [15] it was 1.2.

On to `N#Cc1cc(I)c2[nH]c3c(c2c1)CC(=O)Nc1cccnc1-3`, for which the IC50 came to 0.12 µM in assay [1], 2 µM in assay [2] and 410 nM in [3].

With `O=C1Cc2c(n(Cc3ccccc3)c3ccccc23)-c2ncccc2N1`, the results for the IC50 in assay [1], in assay [2] and in [3] were 2.1 µM, above 10 µM and above 10000 nM, respectively.

For the compound `N#Cc1ccc2[nH]c3c(c2c1)CC(=O)Nc1ccc(Br)nc1-3`, the IC50 in [1] is 3.8 µM; in assay [2] it was 10 µM.

As for `O=C1Cc2c([nH]c3ccc(F)cc23)-c2cnccc2N1`, the IC50 in [1] was determined as 0.051 µM; in [2], 0.26 µM; in assay [3], 1200 nM.

As for `COc1ccc2[nH]c3c(c2c1)CC(=O)Nc1ccncc1-3`, the values for the IC50 in assay [1], in [2] and in [3] were 0.39 µM, 0.4 µM and 200 nM, respectively.

Consider `O=C1Cc2c(n(Cc3ccccc3)c3ccccc23)-c2cnccc2N1`, for which the IC50 in [1] was 0.41 µM; in assay [2], above 10 µM; in assay [3], above 10000 nM.

In the case of `O=C1Cc2c([nH]c3ccc(Cl)cc23)-c2cnccc2N1`, the IC50 in assay [1] worked out at 0.018 µM; in assay [2] it was 0.21 µM; in [3] it was 120 nM.

As for `COc1ccc2[nH]c3c(c2c1)CC(=O)Nc1cccnc1-3`, the results for the IC50 in [1], in assay [2] and in assay [3] were 0.8 µM, 4 µM and 2000 nM, respectively.

Regarding `O=C1Cc2c(n(-c3ccccc3)c3ccccc23)-c2ncccc2N1`, the IC50 in assay [1] is above 10 µM; in assay [2], above 10 µM; in assay [3], above 10000 nM.

Consider `O=C1Cc2c([nH]c3ccc(Cl)cc23)-c2ncccc2N1`, for which the IC50 was 0.063 µM in assay [1], above 10 µM in assay [2] and above 10000 nM in [3].

For the compound `O=C1Cc2c([nH]c3ccc(O)cc23)-c2ncccc2N1`, the IC50 in [1] came out at 1.4 µM; in assay [2], 5 µM; in assay [3], 4000 nM.

Consider `O=C1Cc2c(oc3ccc(Br)cc23)-c2ccccc2N1`, for which the values for the IC50 in assay [1], in assay [2] and in assay [3] were above 10 µM, above 10 µM and above 10000 nM, respectively.
